# Assay results of several laboratories.
# Compare with care: the assays were run in different laboratories.
# AKT2: RAC-beta serine/threonine-protein kinase (AKT2, Homo sapiens, UniProt P31751)
# PDK1: [Pyruvate dehydrogenase (acetyl-transferring)] kinase isozyme 1, mitochondrial (PDK1, Homo sapiens, UniProt Q15118)
Compound,target,observed,action,technique,tested at,endpoint,result
COc1cc(-c2cncc3c2CN(C)Cc2cc(N4CCNCC4)ccc2-3)cc(OC)c1OC,AKT2,enzyme activity,inhibitor,,1 µM,remaining activity,132%
Cc1ncsc1-c1ccc(CNC(=O)[C@@H]2C[C@@H](O)CN2C(=O)[C@@H](NC(=O)CCCCCCCCNC(=O)CN2CCN(C(=O)c3ccc(Nc4nc(C5CC5)cn5c(-c6cn[nH]c6)cnc45)c(F)c3)CC2)C(C)(C)C)cc1,"Mitogen-activated protein kinase kinase kinase 19 (MAP3K19, Homo sapiens, UniProt Q56UN5)",cell-free assay,,competition with immobilised ligand,1 µM,inhibition,> 65%
O=C(c1ccccc1)c1ccc(Oc2ccc(C(=O)C(Cl)Cl)cc2[N+](=O)[O-])cc1,PDK1,enzyme activity,inhibitor,ATP luminescence,10 µM,inhibition,36.9%
C=CC(=O)N1CCC(COCC(=O)N2CCN(c3nc(-c4cnc(N)nc4C(F)F)nc(N4CCOC[C@@H]4C)n3)CC2)CC1,AKT2,binding,,competition with immobilised ligand,1 µM,remaining binding,100%
CC(=O)Nc1ccc(Oc2ccc(C(=O)C(Cl)Cl)cc2[N+](=O)[O-])cc1,PDK1,enzyme activity,inhibitor,ATP luminescence,10 µM,inhibition,22.7%
Cc1cc([C@@H](C)Nc2ccccc2C(=O)O)c2nc(N3CCC(F)(F)CC3)c(C#N)c(=O)n2c1,"Casein kinase I isoform gamma-2 (CSNK1G2, Homo sapiens, UniProt P78368)",binding,,competition with immobilised ligand,1 µM,remaining binding,100%
Cc1cc(NC(=O)c2cccc(NC(=O)/C=C/CN(C)C)c2)ccc1Nc1nccc(-c2cccnc2)n1,"Mast/stem cell growth factor receptor Kit (KIT, Homo sapiens, UniProt P10721)",binding,,competition with immobilised ligand,1 µM,remaining binding,4.1%
O=C(c1ccc(Oc2ccc3c(c2)OCO3)c([N+](=O)[O-])c1)C(Cl)Cl,PDK1,enzyme activity,inhibitor,ATP luminescence,10 µM,inhibition,20.3%
CNc1ncc2c(/C=C/C(=O)N3CCC(OC)CC3)nn(Cc3cccc(C(F)(F)F)c3)c2n1,"Vascular endothelial growth factor receptor 1 (FLT1, Homo sapiens, UniProt P17948)",enzyme activity,inhibitor,radiometric,1 µM,remaining activity,95%
